Consider one molecule from ChEMBL document CHEMBL2434893, “Synthesis, DNA binding and anti-leukemic activity of an aminoacyl nucleolipid” (Bioorg Med Chem Lett, 2013).

The structures appear in SMILES notation. The source made the active and inactive calls. The calls are words filed in the database; no cut-off is given here.

Assay [1] in a line: Binding affinity to GRP78 duplex DNA (unknown origin) at 0.2 to 3.9 mM by CD spectrophotometric analysis. Put shortly:
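CD spectra recorded on duplex DNA (1.1 μM) in phosphate buffer (140 mM KCl, 1 mM MgCl₂, 5 mM sodium phosphate, pH 7.2) titrated with ligand 0–3.9 mM. Samples prepared as for melting. Molar ellipticity followed at the 260–280 nm maximum and the 248 nm minimum.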

The nature of assay [2]: Binding affinity to GRP78 duplex DNA (unknown origin) at 0.7 mM after 36 hrs by gel shift mobility assay relative to control. An outline of the steps:
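Complementary strands (0.57 μM) annealed in 30% sucrose in TAE buffer (89 mM Tris/acetate, 2.5 mM EDTA, […]), incubated 36 h at 37 °C with ligand at 0, 5, 25, 50, 100 equiv per DNA phosphate (0, 0.2, 0.9, 1.9, 3.9 mM). Run on 24% native PAGE. DNA bands visualized by UV-shadowing at 260 nm. K_D taken from the duplex band ratio with versus without ligand.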

Assay [3] relates to UO-31. The assay can be described thus: Cytotoxicity against human UO31 cells assessed as cell growth at 10 uM after 48 hrs by SRB assay relative to control. In kind it is functional. The conditions noted are these: UO-31, 48 h, read-out: Activity. An outline of the steps: (§1)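 Single-dose (10 μM) screen run by the NCI Developmental Therapeutics Program on its 60 human cancer cell line panel. Viability was determined after 48 h incubation with the cells at 37 °C.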

Assay [4] concerns OVCAR-8. As to the kind of experiment: Cytotoxicity against human OVCAR8 cells assessed as cell growth at 10 uM after 48 hrs by SRB assay relative to control. The format is functional. The conditions noted are these: OVCAR-8, 48 h, read-out: Activity. Put shortly:
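NCI Developmental Therapeutics Program 60-cell-line screen at a single dose of 10 μM. Cells incubated with compound for 48 h at 37 °C before viability determination.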
Background: The SRB assay estimates cell density from bound dye.

Assay [5] has as its system UACC-62. As to the kind of experiment: Cytotoxicity against human UACC62 cells assessed as cell growth at 10 uM after 48 hrs by SRB assay relative to control. The conditions noted are these: UACC-62, 48 h, read-out: Activity. In kind it is functional. Put shortly:
as §1

In the case of `CCCCCCCCCCCCCCCC(=O)O[C@@H]1[C@H](OC(=O)CCCCCCCCCCCCCCC)[C@@H](C(=O)N[C@@H](CCCCN)C(=O)OC)O[C@H]1n1cnc2c(=O)[nH]c(NC(=O)C(C)C)nc21.Cl`, the outcome in assay [1] was Active. Further, in assay [2], the Activity was determined as 50%. Also, the growth at 10 µM in assay [3] is 87.1%; in assay [4], 87%; in assay [5], 112%.
